KCNQ1 act: potentiates or activates the human KCNQ1 potassium channel | P51787 | CHO-K1 KCNQ1, thallium flux FluxOR fluorescence; hits give high values | B-score at 10 µM | actives 0.35% (n = 310,000);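 active means fluorescence ratio B-score, a plate-corrected score, at least three library SD, with initial intensity B-score within 5 SD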
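Test system: CHO-K1 cells stably expressing KCNQ1 / Medium: assay buffer / Also added: depolarizing K+/Tl+ stimulus, K2SO4 and Tl2SO4 each 12.5 mM in 5x stock / Incubation: 90 min dye loading and 20 min compound exposure, both at room temperature / Signal: thallium influx via FluxOR fluorescence, kinetic imaging / Evaluation: B score of baseline-normalized fluorescence ratio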
KCNQ1 block: blocks the human KCNQ1 potassium channel; P51787; CHO-K1 KCNQ1, FluxOR thallium flux fluorescence; hits give high values; B-score at 10 µM; actives 1.3% (n = 310,000); AID 2642;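 active means compounds whose thallium flux B-score, printed positive for inhibition, exceeds three library SD while starting fluorescence stays within three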;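 further: channel opened by potassium depolarization with thallium stimulus after 20 min compound exposure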
hERG rescue: compounds protecting human hERG from proarrhythmic drug block. CHO-hERG, FluxOR thallium flux, dofetilide IC70 present. activation (rescue from dofetilide block), less the hit threshold, % at 10 µM. actives 0.51% (n = 310,000);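 active means activation above the mean of controls blocked by dofetilide plus 5 SD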;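 further: thallium influx through hERG after potassium depolarization seen as dye fluorescence rise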
PHOSPHO1 inh: inhibitors of human PHOSPHO1 phosphatase; recombinant PHOSPHO1, absorbance phosphatase assay; inhibition, % at 13.3 µM; actives 1.1% (n = 290,000); AID 1565; in the data active means inhibition above about 60%
KCNK9 block: blocks the human KCNK9 two-pore domain potassium channel; AID 488922; Q9NPC2; actives 1.2% (n = 310,000); HEK293 KCNK9, FluxOR thallium flux fluorescence; hits give low values; B-score at 10 µM;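 active means ratio B-score over 3 SD below the library mean, with starting fluorescence within 5 SD of its mean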;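 further: negative B-score means less thallium flux so channel inhibition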
KCNK3 block: human KCNK3 channel inhibition, primary screen. CHO-KCNK3 thallium flux, FluxOR fluorescence; hits give low values. B-score at 10 µM. actives 0.84% (n = 340,000). AID 602410;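 active means B-score under library mean minus 4 SD, starting fluorescence ratio at most library mean plus 5 SD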;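 further: more negative B-score means stronger inhibition of thallium flux through KCNK3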
Numbers stand for hits. Compounds with a hit are over-represented: about 4% of the library has one in this group of screens.

Screening CC(C)(C)OC(=O)CC1(C#N)c2ccccc2C(Br)=CN1C(=O)c1ccccc1 (centres undefined) returned KCNQ1 act inactive, KCNQ1 block inactive, hERG rescue inactive, KCNK9 block -7.4 and KCNK3 block inactive.
Screening CCCCCOC(=O)Cn1c(=O)oc2ccccc21 returned KCNQ1 act inactive, KCNQ1 block inactive, hERG rescue inactive, PHOSPHO1 inh inactive, KCNK9 block inactive and KCNK3 block inactive.
CC(=N/O)/C(C)=N\NC(=O)c1ccccn1 was read as KCNQ1 act inactive, KCNQ1 block 8, hERG rescue inactive, PHOSPHO1 inh inactive, KCNK9 block inactive and KCNK3 block inactive.
Screening CCC(c1nnnn1C(C)(C)C)N(Cc1cccs1)Cc1cc2cc(C)c(C)cc2n2nnnc12 (centres undefined) returned KCNQ1 act inactive, KCNQ1 block inactive, hERG rescue inactive and KCNK9 block -14.
COc1ccc2nc(NC(=O)CN3CCOCC3)sc2c1 was read as KCNQ1 act inactive, KCNQ1 block inactive, hERG rescue 7.3, PHOSPHO1 inh inactive, KCNK9 block inactive and KCNK3 block inactive.
Cc1ccccc1C(=O)Nc1nc(=S)ss1 was read as KCNQ1 act 9, KCNQ1 block inactive, hERG rescue 20, PHOSPHO1 inh inactive, KCNK9 block inactive and KCNK3 block inactive.
`CC(C)(C)C(=O)Cn1c(=N)n(Cc2ccccc2Cl)c2ccccc21` gave KCNQ1 act inactive, KCNQ1 block inactive, hERG rescue inactive, PHOSPHO1 inh inactive, KCNK9 block inactive and KCNK3 block inactive.
CC(=O)OCC(=O)C1(O)CCC2C3CC(C)C4=CC(=O)C=CC4(C)C3=CCC21C (centres undefined) was read as KCNK3 block inactive.
CN(C)CC(CCC(CN(C)C)C(=O)c1ccccc1)C(=O)c1ccccc1 (centres undefined) was read as KCNQ1 act 20, KCNQ1 block inactive, hERG rescue inactive, PHOSPHO1 inh inactive, KCNK9 block inactive and KCNK3 block inactive.
Cc1c(C(=O)N(C)C2CCCCC2)sc2ncnc(N3CCN(c4ccccc4F)CC3)c12 was read as KCNQ1 act inactive, KCNQ1 block inactive, hERG rescue inactive, PHOSPHO1 inh inactive, KCNK9 block inactive and KCNK3 block inactive.
Screening Cc1ccc(NC(=O)CSc2nc(N)c3cc4c(nc3n2)CCCC4)cc1 returned KCNQ1 act inactive, KCNQ1 block inactive, hERG rescue inactive, PHOSPHO1 inh inactive, KCNK9 block inactive and KCNK3 block inactive.
`CCOc1ccc(S(=O)(=O)NCCC(=O)N2CCCC(C)C2)cc1` (centres undefined) gave KCNQ1 act inactive, KCNQ1 block inactive, hERG rescue inactive, KCNK9 block inactive and KCNK3 block inactive.
Screening COCCOC(=O)c1c(C)oc2ccc(OCC=C(C)C)cc12 returned KCNQ1 act inactive, KCNQ1 block inactive, hERG rescue inactive, PHOSPHO1 inh inactive, KCNK9 block inactive and KCNK3 block -9.1.
For Cc1c(CCC(=O)NC2CC2)c(=O)oc2c(C)c(O)ccc12 the results were KCNQ1 act inactive, KCNQ1 block inactive, hERG rescue inactive, PHOSPHO1 inh inactive, KCNK9 block inactive and KCNK3 block inactive.
For CN(C)CCCNC(=O)c1ccc(Oc2ccccc2)cc1 the results were KCNQ1 act inactive, KCNQ1 block inactive, hERG rescue inactive, PHOSPHO1 inh inactive, KCNK9 block inactive and KCNK3 block inactive.
Screening CCCCn1c(N)c(N(Cc2ccccc2OC)C(=O)C(C)Oc2ccc(Cl)cc2)c(=O)[nH]c1=O (centres undefined) returned KCNQ1 act inactive, KCNQ1 block inactive, hERG rescue inactive, PHOSPHO1 inh 62.6, KCNK9 block inactive and KCNK3 block inactive.
CCC1CCc2sc(C(=O)NCC3CCCO3)cc2C1 (centres undefined) was read as KCNK3 block inactive.
For Cn1cc([N+](=O)[O-])c(C(=O)N/N=C/c2ccccc2)n1 the results were KCNQ1 act inactive, KCNQ1 block inactive, hERG rescue 4.7, PHOSPHO1 inh inactive, KCNK9 block inactive and KCNK3 block inactive.
CCCCOc1ccc(Nc2nc(C)cc(C)c2C#N)cc1 was read as KCNQ1 act inactive, KCNQ1 block inactive, hERG rescue 5.0, PHOSPHO1 inh inactive, KCNK9 block inactive and KCNK3 block inactive.
Cc1ccc(C(=O)c2sc3nsc(C)c3c2N)cc1 was read as KCNQ1 act inactive, KCNQ1 block inactive, hERG rescue inactive, PHOSPHO1 inh 97.5, KCNK9 block inactive and KCNK3 block inactive.
`O=C(O)C1(c2ccccc2)CCN(S(=O)(=O)c2cccs2)CC1` gave KCNQ1 act inactive, KCNQ1 block inactive, hERG rescue 5.2, PHOSPHO1 inh inactive, KCNK9 block inactive and KCNK3 block inactive.
Screening CCCCCCc1c(O)nc(SCCN2CCOCC2)[nH]c1=O returned KCNQ1 act inactive, KCNQ1 block inactive, hERG rescue inactive, PHOSPHO1 inh 68, KCNK9 block inactive and KCNK3 block inactive.
CC12COC3(C(=O)Nc4ccccc4)CC1CCC32C (centres undefined) was read as KCNQ1 act inactive, KCNQ1 block inactive, hERG rescue inactive, PHOSPHO1 inh inactive, KCNK9 block inactive and KCNK3 block inactive.
O=C(N/N=C\c1ccc(Sc2ccccn2)o1)c1cccc(F)c1 was read as KCNQ1 act inactive, KCNQ1 block inactive, hERG rescue inactive, PHOSPHO1 inh inactive, KCNK9 block inactive and KCNK3 block inactive.
For CC(C)OCCCNS(=O)(=O)c1ccc2c(c1)OCCO2 the results were KCNQ1 act inactive, KCNQ1 block inactive, hERG rescue inactive, PHOSPHO1 inh inactive, KCNK9 block inactive and KCNK3 block inactive.
O=C(O)CSCc1cnn(-c2ccccc2)c1-n1cccc1 was read as KCNQ1 act inactive, KCNQ1 block inactive, hERG rescue inactive, PHOSPHO1 inh inactive, KCNK9 block inactive and KCNK3 block inactive.
Screening O=C1c2cccc3c([N+](=O)[O-])ccc(c23)C(=O)N1c1ccc(Cl)cn1 returned KCNQ1 act inactive, KCNQ1 block 7, hERG rescue inactive, PHOSPHO1 inh 93, KCNK9 block inactive and KCNK3 block inactive.
CC(=O)c1sc2nsc(SCCN3CCOCC3)c2c1N was read as KCNQ1 act inactive, KCNQ1 block inactive, hERG rescue inactive, PHOSPHO1 inh 85.9, KCNK9 block inactive and KCNK3 block inactive.
Screening Cn1cc(Br)c(C(=O)Nc2ncc(Br)s2)n1 returned KCNQ1 act inactive, KCNQ1 block inactive, hERG rescue inactive, PHOSPHO1 inh inactive, KCNK9 block inactive and KCNK3 block inactive.
Screening O=C(/C=C/c1ccc(O)c(O)c1)c1ccccc1O returned KCNQ1 act inactive, KCNQ1 block inactive, hERG rescue inactive, PHOSPHO1 inh inactive, KCNK9 block inactive and KCNK3 block inactive.
`C(=C\c1nc(-c2ccncc2)no1)/c1ccccc1` gave KCNQ1 act inactive, KCNQ1 block inactive, hERG rescue inactive, PHOSPHO1 inh inactive, KCNK9 block inactive and KCNK3 block inactive.

Source: PubChem
